Reference: ChEMBL document CHEMBL4334451, “Natural Alkaloid Berberine Activity against Pseudomonas aeruginosa MexXY-Mediated Aminoglycoside Resistance: In Silico and in Vitro Studies” (J Nat Prod, 2019)
Activity calls are given as the source filed them. The calls are words filed in the database; no cut-off is given here.

What was measured:
Type in all cases: protein-complex assay
[1] = target: T1, MexXY/OprM (Pseudomonas aeruginosa (strain ATCC 15692 / DSM 22644 / CIP 104116 / JCM14847 / LMG 12228 / 1C / PRS 101 / PAO1)) (UniProt Q51487+Q9ZNG9+Q9ZNG8); assay: Inhibition of MexXY/OPRM in Pseudomonas aeruginosa PA14 assessed as reduction in bacterial resistance to tobramycin by measuring tobramycin MIC at 80 ug/ml incubated for 24 to 48 hrs by broth microdilution method (reference value: 0.125 ug/ml)
Method in brief: (§1)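 Broth microdilution per CLSI, with P. aeruginosa ATCC 27853 as reference strain, in 2-fold dilution series. Plates were incubated at 37°C and read for visible growth at 24 and 48 h. Berberine stock was in 50% DMSO/50% methanol, with final DMSO kept near 1%. Berberine was tested at 10–320 µg/ml, alone or at a fixed level with serial tobramycin.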

[2] = target: T1, MexXY/OprM (Pseudomonas aeruginosa (strain ATCC 15692 / DSM 22644 / CIP 104116 / JCM14847 / LMG 12228 / 1C / PRS 101 / PAO1)); assay: Inhibition of MexXY/OPRM in Pseudomonas aeruginosa C30 assessed as reduction in bacterial resistance to tobramycin by measuring tobramycin MIC at 80 ug/ml incubated for 24 to 48 hrs by broth microdilution method (reference value: 8 ug/ml)
[3] = target: T1, MexXY/OprM (Pseudomonas aeruginosa (strain ATCC 15692 / DSM 22644 / CIP 104116 / JCM14847 / LMG 12228 / 1C / PRS 101 / PAO1)); assay: Inhibition of MexXY/OPRM in Pseudomonas aeruginosa AR61 assessed as reduction in bacterial resistance to tobramycin by measuring tobramycin MIC at 80 ug/ml incubated for 24 to 48 hrs by broth microdilution method (reference value: 0.125 ug/ml)
[4] = target: T1, MexXY/OprM (Pseudomonas aeruginosa (strain ATCC 15692 / DSM 22644 / CIP 104116 / JCM14847 / LMG 12228 / 1C / PRS 101 / PAO1)); assay: Inhibition of MexXY/OPRM in Pseudomonas aeruginosa C9 assessed as bacterial growth up to 320 ug/ml incubated for 24 to 48 hrs by broth microdilution method; method in brief: as §1
[5] = target: T1, MexXY/OprM (Pseudomonas aeruginosa (strain ATCC 15692 / DSM 22644 / CIP 104116 / JCM14847 / LMG 12228 / 1C / PRS 101 / PAO1)); assay: Inhibition of MexXY/OPRM in Pseudomonas aeruginosa C76 assessed as bacterial growth up to 320 ug/ml incubated for 24 to 48 hrs by broth microdilution method
Method in brief: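 Broth microdilution following CLSI guidelines, with P. aeruginosa ATCC 27853 as reference strain. Berberine was tested at 2-fold concentrations from 10 to 320 µg/ml, dissolved in 50% DMSO/50% methanol, with the top concentration set to keep final DMSO close to 1%. Plates were incubated at 37°C and read for visible growth at 24 and 48 h.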

[6] = target: T1, MexXY/OprM (Pseudomonas aeruginosa (strain ATCC 15692 / DSM 22644 / CIP 104116 / JCM14847 / LMG 12228 / 1C / PRS 101 / PAO1)); assay: Inhibition of MexXY/OPRM in Pseudomonas aeruginosa C89 assessed as bacterial growth up to 320 ug/ml incubated for 24 to 48 hrs by broth microdilution method; method in brief: as §1
[7] = target: T1, MexXY/OprM (Pseudomonas aeruginosa (strain ATCC 15692 / DSM 22644 / CIP 104116 / JCM14847 / LMG 12228 / 1C / PRS 101 / PAO1)); assay: Inhibition of MexXY/OPRM in Pseudomonas aeruginosa C84 assessed as reduction in bacterial resistance to tobramycin by measuring fold reduction in tobramycin MIC at 80 ug/ml incubated for 24 to 48 hrs by broth microdilution method
Method in brief: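 Tobramycin MIC by CLSI broth microdilution at 37°C, read at 24 and 48 h, with and without a fixed berberine concentration selected from checkerboard assays. Berberine stock was in 50% DMSO/50% methanol, final DMSO about 1%. A 2-fold decrease in tobramycin MIC was scored as synergy.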

COc1ccc2cc3[n+](cc2c1OC)CCc1cc2c(cc1-3)OCO2 [BERBERINE]
MIC [1]: 0.125 µg/mL | MIC [2]: 8 µg/mL | MIC [3]: 0.125 µg/mL | inhibition [4]: inactive | inhibition [5]: inactive | inhibition [6]: inactive | fold change (FC) [7]: > 2
